Reference: ChEMBL document CHEMBL1152861, “Synthesis and serotonin receptor activity of the arylpiperazine alkyl/propoxy derivatives of new azatricycloundecanes” (Eur J Med Chem, 2009)
Calls of active or inactive are those of the source. The rule behind the calls is not given here.

Experiments:
[1] = target: T1, 5-hydroxytryptamine receptor 1A (Rattus norvegicus, UniProt P19327); assay: Displacement of [3H]8-OH-DPAT from 5HT1A receptor in rat hippocampal membranes; format: cell membranes, Hippocampus, Membrane
T1 sequence (P19327 whole entry): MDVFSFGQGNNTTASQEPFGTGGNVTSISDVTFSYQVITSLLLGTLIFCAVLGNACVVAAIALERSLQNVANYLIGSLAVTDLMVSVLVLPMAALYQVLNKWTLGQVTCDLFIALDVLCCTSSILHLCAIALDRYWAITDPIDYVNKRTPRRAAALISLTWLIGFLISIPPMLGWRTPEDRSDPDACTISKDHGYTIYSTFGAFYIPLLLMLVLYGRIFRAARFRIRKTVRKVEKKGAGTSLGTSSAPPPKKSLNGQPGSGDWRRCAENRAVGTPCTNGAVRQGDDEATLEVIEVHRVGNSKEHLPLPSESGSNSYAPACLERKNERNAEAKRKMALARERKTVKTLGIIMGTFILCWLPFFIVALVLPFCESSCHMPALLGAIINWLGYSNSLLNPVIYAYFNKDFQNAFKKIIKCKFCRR

[2] = target: 5-hydroxytryptamine receptor 2A (Homo sapiens, UniProt P28223); assay: Displacement of [3H]ketanserin from 5HT2A receptor
5-hydroxytryptamine receptor 2A, sequence (P28223 whole entry): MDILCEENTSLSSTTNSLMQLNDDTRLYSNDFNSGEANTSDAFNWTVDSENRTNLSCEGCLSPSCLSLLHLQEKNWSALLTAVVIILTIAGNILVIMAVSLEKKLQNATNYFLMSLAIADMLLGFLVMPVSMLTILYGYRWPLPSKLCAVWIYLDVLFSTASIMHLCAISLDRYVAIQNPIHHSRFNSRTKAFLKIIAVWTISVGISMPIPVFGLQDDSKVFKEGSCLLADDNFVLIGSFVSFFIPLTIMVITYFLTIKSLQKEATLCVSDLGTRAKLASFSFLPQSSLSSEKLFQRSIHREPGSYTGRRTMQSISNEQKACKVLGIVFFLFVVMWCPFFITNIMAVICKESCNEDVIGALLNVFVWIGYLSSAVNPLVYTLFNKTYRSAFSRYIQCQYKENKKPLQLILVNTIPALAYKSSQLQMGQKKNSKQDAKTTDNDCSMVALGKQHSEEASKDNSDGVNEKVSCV

[3] = tested on: Mus musculus; assay: Antidepressive activity in Albino Swiss mouse assessed as total immobility time at 2.5 mg/kg, ip after 30 mins measured for 4 mins by forced swimming test; format: functional; settings: route intraperitoneal
Summary of the method: (§1)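 Forced swimming test in male Albino Swiss mice (20-24 g), 8 per group. Compounds given ip as suspensions in 1% Tween 80, 0.1 mL/10 g, at doses of 0.1-0.00635 of LD50, 30 min before test; imipramine 15 mg/kg ip as reference; controls got vehicle. Mice swam 6 min in a glass cylinder with 15 cm of 25 °C water; total immobility time scored; mean ± SEM.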

[4] = tested on: Mus musculus; assay: Effect on spontaneous locomotor activity in Albino Swiss mouse administered intraperitoneally dose equivalent to 0.1 of LD50 after 30 mins measured for 60 min by automatic photoresistor actometer
[5] = tested on: Mus musculus; assay: Antidepressive activity in Albino Swiss mouse assessed as total immobility time at 5 mg/kg, ip after 30 mins measured for 4 mins by forced swimming test; format: functional; settings: route intraperitoneal; summary of the method: as §1
[6] = tested on: Mus musculus; assay: Antidepressive activity in Albino Swiss mouse assessed as total immobility time at 1.25 mg/kg, ip after 30 mins measured for 4 mins by forced swimming test; format: functional; settings: route intraperitoneal; summary of the method: as §1
[7] = tested on: Mus musculus; assay: Antidepressive activity in Albino Swiss mouse assessed as total immobility time at 20 mg/kg, ip after 30 mins measured for 4 mins by forced swimming test; format: functional; settings: route intraperitoneal; summary of the method: as §1
[8] = tested on: Mus musculus; assay: Antidepressive activity in Albino Swiss mouse assessed as total immobility time at 10 mg/kg, ip after 30 mins measured for 4 mins by forced swimming test; format: functional; settings: route intraperitoneal; summary of the method: as §1
[9] = tested on: Mus musculus; assay: Neurotoxicity in Albino Swiss mouse administered intraperitoneally dose equivalent to 0.1 of LD50 after 30 mins measured for 1 min by chimney test; format: toxicity, organism-based; settings: in vivo, ip
Summary of the method: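 Male Albino Swiss mice (20-24 g), i.p. suspension in 1% Tween 80 at 0.1 mL/10 g body weight, with vehicle controls and 8 mice per group. Tested 30 min post-dose by having mice climb backwards up a plastic tube (3 cm inner diameter, 25 cm long). Failing three tasks within 60 s scored as motor impairment, reported as % of animals failing.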

[10] = tested on: Mus musculus; assay: Anxiolytic activity in Albino Swiss mouse assessed as number of punished crossing administered intraperitoneally dose equivalent to 0.1 of LD50 after 30 mins measured for 1 min by four-plate test; format: functional, organism-based
Summary of the method: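 Male Albino Swiss mice (20-24 g), 8 per group, received ip compound in 1% Tween 80 (0.1 mL/10 g) at a dose equal to 0.1 of LD50; vehicle controls. Four-plate test 30 min later; punished crossings counted over 1 min.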

[11] = Selectivity ratio of Ki for 5HT2A receptor to Ki for rat 5HT1A receptor
[12] = tested on: Mus musculus; assay: Antidepressive activity in Albino Swiss mouse assessed as total immobility time at 15 mg/kg, ip after 30 mins measured for 4 mins by forced swimming test; format: functional; settings: route intraperitoneal; summary of the method: as §1

Row | Compound | Ki [1] | Ki [2] | Activity [4] | Activity [9] | Activity [10] | also measured
1 | CCOC12CCC(C(=O)C1)C1C(=O)N(CCCCN3CCN(c4ccccc4OC)CC3)C(=O)C12 (configuration not stated) | 26 nM | 2790 nM | – | – | – | –
2 | COc1ccccc1N1CCN(CCCON2C(=O)C3C4C(=O)CC(C)(CC4C)C3C2=O)CC1 (configuration not stated) | 124 nM | 637 nM | inactive | Not Active | inactive | Time [3]: 83.5 s; Time [5]: 63.5 s; Time [6]: 123.7 s; Time [7]: 29.4 s; Time [8]: 31.2 s
3 | CC(=O)OC12C=C(C)C(C(C)C1)C1C(=O)N(CCCCN3CCN(c4ccccc4)CC3)C(=O)C12 (configuration not stated) | 34 nM | 286 nM | inactive | Not Active | inactive | –
4 | COc1ccccc1N1CCN(CCCON2C(=O)C3C4C(C)=CC(OC(C)=O)(CC4C)C3C2=O)CC1 (configuration not stated) | 27 nM | 681 nM | inactive | Not Active | inactive | –
5 | CC(=O)OC12C=C(C)C(C(C)C1)C1C(=O)N(CCCCN3CCN(c4ncccn4)CC3)C(=O)C12 (configuration not stated) | 800 nM | 6020 nM | – | – | – | –
6 | CC1CC2(C)CC(=O)C1C1C(=O)N(OCCCN3CCN(c4cccc(Cl)c4)CC3)C(=O)C12 (configuration not stated) | 92 nM | 110 nM | inactive | Not Active | inactive | –
7 | COc1ccccc1N1CCN(CCCN2C(=O)C3C4C(C)=CC(OC(C)=O)(CC4C)C3C2=O)CC1 (configuration not stated) | 35 nM | 1020 nM | inactive | Not Active | inactive | –
8 | CC(=O)OC12C=C(C)C(C(C)C1)C1C(=O)N(CCCCN3CCN(c4ccccn4)CC3)C(=O)C12 (configuration not stated) | 97 nM | 965 nM | inactive | Not Active | inactive | –
9 | COc1ccccc1N1CCN(CCCN2C(=O)C3C4C(=O)CC(C)(CC4C)C3C2=O)CC1 (configuration not stated) | 44 nM | 429 nM | inactive | Not Active | inactive | –
10 | CC(=O)OC12C=C(C)C(C(C)C1)C1C(=O)N(OCCCN3CCN(c4ccccn4)CC3)C(=O)C12 (configuration not stated) | 200 nM | 1840 nM | – | – | – | –
11 | CC(=O)OC12C=C(C)C(C(C)C1)C1C(=O)N(OCCCN3CCN(c4ccccc4)CC3)C(=O)C12 (configuration not stated) | 115 nM | 375 nM | inactive | Not Active | inactive | –
12 | COc1ccccc1N1CCN(CCCON2C(=O)C3C4C=CC(OC)(CC4)C3C2=O)CC1 (configuration not stated) | 31 nM | 1390 nM | – | – | – | –
13 | CC1CC2(C)CC(=O)C1C1C(=O)N(CCCCN3CCN(c4ncccn4)CC3)C(=O)C12 (configuration not stated) | 1520 nM | 3380 nM | – | – | – | –
14 | CC(=O)OC12C=C(C)C(C(C)C1)C1C(=O)N(CCCCN3CCN(Cc4ccccc4)CC3)C(=O)C12 (configuration not stated) | 1420 nM | 9720 nM | – | – | – | –
15 | CC(=O)OC12C=C(C)C(C(C)C1)C1C(=O)N(OCCCN3CCN(c4cccc(Cl)c4)CC3)C(=O)C12 (configuration not stated) | 37 nM | 376 nM | inactive | Not Active | inactive | –
16 | COc1ccccc1N1CCN(CCCCN2C(=O)C3C4C(=O)CC(C)(CC4C)C3C2=O)CC1 (configuration not stated) | 25 nM | 522 nM | inactive | Not Active | inactive | –
17 | CC1CC2(C)CC(=O)C1C1C(=O)N(CCCN3CCN(c4ccccc4)CC3)C(=O)C12 (configuration not stated) | 344 nM | 292 nM | – | – | – | –
18 | COc1ccccc1N1CCN(CCCCN2C(=O)C3C4C(=O)CC(OC(C)=O)(CC4(C)C)C3C2=O)CC1 (configuration not stated) | 22 nM | 770 nM | – | – | – | –
19 | COc1ccccc1N1CCN(CCCCN2C(=O)C3C4C(C)=CC(OC(C)=O)(CC4C)C3C2=O)CC1 (configuration not stated) | 10 nM | 737 nM | inactive | Not Active | inactive | Time [5]: 113.8 s; Time [8]: 71.7 s; Ratio Ki [11]: 74
20 | CC1CC2(C)CC(=O)C1C1C(=O)N(CCCCN3CCN(c4ccc(F)cc4)CC3)C(=O)C12 (configuration not stated) | 521 nM | 102 nM | inactive | Not Active | inactive | –
21 | CC1CC2(C)CC(=O)C1C1C(=O)N(CCCCN3CCN(Cc4ccccc4)CC3)C(=O)C12 (configuration not stated) | 2730 nM | 2090 nM | – | – | – | –
22 | CC1CC2(C)CC(=O)C1C1C(=O)N(OCCCN3CCN(c4ccccc4)CC3)C(=O)C12 (configuration not stated) | 616 nM | 300 nM | – | – | – | –
23 | CC(=O)OC12C=C(C)C(C(C)C1)C1C(=O)N(OCCCN3CCN(c4ccccc4F)CC3)C(=O)C12 (configuration not stated) | 80 nM | 1070 nM | inactive | Not Active | inactive | Time [3]: 56.8 s; Time [5]: 48.3 s; Time [6]: 114.3 s; Time [7]: 18.4 s; Time [8]: 27.5 s
24 | CC(=O)OC12C=C(C)C(C(C)C1)C1C(=O)N(CCCN3CCN(c4ccccc4)CC3)C(=O)C12 (configuration not stated) | 294 nM | 575 nM | – | – | – | –
25 | CC1CC2(C)CC(=O)C1C1C(=O)N(CCCCN3CCN(c4ccccn4)CC3)C(=O)C12 (configuration not stated) | 202 nM | 577 nM | – | – | – | –
26 | CC1CC2(C)CC(=O)C1C1C(=O)N(OCCCN3CCN(c4ccccc4F)CC3)C(=O)C12 (configuration not stated) | 331 nM | 910 nM | – | – | – | –
27 | CC1CC2(C)CC(=O)C1C1C(=O)N(CCCCN3CCN(c4ccccc4)CC3)C(=O)C12 (configuration not stated) | 50 nM | 181 nM | inactive | Not Active | inactive | –
28 | CC(=O)OC12C=C(C)C(C(C)C1)C1C(=O)N(CCCCN3CCN(c4ccc(F)cc4)CC3)C(=O)C12 (configuration not stated) | 286 nM | 170 nM | – | – | – | –
29 | CN(C)CCCN1c2ccccc2CCc2ccccc21 [IMIPRAMINE] | – | – | – | – | – | Time [12]: 69.5 s
